Measured values from different studies.
Lines come from different studies, so protocols differ.

Structure (SMILES)	target	assay	conditions	IC50 [nM]
CC(=O)c1cc(O)c2ccccc2c1O	Genome polyprotein, methyltransferase (ZIKV, UniProt A0A024B7W1)	enzyme activity, inhibitor, TR-FRET	–	12900
COc1cc(C(=O)N2CC[C@@H](O)[C@@H](N)C2)cc2nc(-c3cc4ccccc4n3CC3CC3)n(C)c12	Sodium channel protein type 5 subunit alpha (SCN5A, Homo sapiens, UniProt Q14524)	ion current, inhibitor	–	39800
COc1ncccc1NS(=O)(=O)c1ccc(S(=O)(=O)F)c2c1CCNC2	RALB (Homo sapiens, UniProt P11234, Y82F)	cell-free assay, inhibitor, fluorescence	–	> 100000
Nc1ncnc2c1ncn2[C@@H]1O[C@H](COP(=O)(O)OP(=O)(O)OP(=O)(O)O)[C@@H](O)[C@H]1O	Heat shock cognate 71 kDa protein (HSPA8, Homo sapiens, UniProt P11142)	ligand displacement, FP	–	200
O=c1c2ccccc2[nH]c(=S)n1-c1ccccc1	Cathepsin B (CTSB, Homo sapiens, UniProt P07858)	enzyme activity, inhibitor	–	76700
CCCCCCCCCCCCCC(=O)O[C@@H]1[C@@H](C)[C@@]2(O)[C@@H](C=C(CO)C[C@]3(O)C(=O)C(C)=C[C@@H]23)[C@@H]2C(C)(C)[C@]12OC(C)=O	Proteinase-activated receptor 1 (F2R, Homo sapiens, UniProt P25116)	calcium signal, antagonist	–	7.47
CC(C)N(C)[C@@H]1CC[C@H](N2CC[C@H](NC(=O)c3cccc(C(F)(F)F)c3)C2=O)[C@H](CS(=O)(=O)C(C)C)C1	C-C chemokine receptor type 2 (CCR2, Homo sapiens, UniProt P41597)	cell-free assay	–	0.3
O=c1c(O)c(-c2cc(O)c(O)c(O)c2)oc2cc(O)cc(O)c12	Genome polyprotein, protease (ZIKV, UniProt A0A024B7W1)	enzyme activity, inhibitor, FRET	pH 7	22000
CCCCCCCCCCCCCCCCOC[C@H](COP(=O)([O-])OCC[N+](C)(C)C)OC(C)=O	Platelet-activating factor receptor (PTAFR, Homo sapiens, UniProt P25105)	ligand displacement, radioligand	–	0.27
C[C@H](N)Cn1ncc2ccc3c(c21)CCCO3	5-hydroxytryptamine receptor 6 (HTR6, Homo sapiens, UniProt P50406)	ligand displacement, radioligand	–	19600
N=C1CCCN1Cc1[nH]c(=O)[nH]c(=O)c1Br	Thymidine phosphorylase (Homo sapiens, UniProt P19971)	enzyme activity, inhibitor	–	2.7
CC(C)C[C@H]1C(=O)N2CCC[C@H]2[C@]2(O)O[C@](NC(=O)[C@@H]3C=C4c5cccc6[nH]c(Br)c(c56)C[C@H]4N(C)C3)(C(C)C)C(=O)N12	5-hydroxytryptamine receptor 7 (HTR7, Homo sapiens, UniProt P34969)	ligand displacement, radioligand	–	152
Cc1ccc(-c2ncn(-c3ccc(Nc4nccc(-c5cccc(N6CCOCC6)c5)n4)cc3)n2)cn1	Mitogen-activated protein kinase 10 (MAPK10, Homo sapiens, UniProt P53779)	enzyme activity, inhibitor	–	159
O=c1cc(-c2ccccc2)oc2c1ccc1occc12	Cyclin-dependent kinase 2, with cyclin E1 (CDK2, Homo sapiens, UniProt P24941)	enzyme activity, inhibitor, ADP detection	–	7900
